Experimental data published in article PMC4600222 (Chemmedchem, 2015).

How the values were obtained:
[1] = system: CVB3 Nancy (L1092); assay: CPE inhibition in HeLa cells, CVB3 Nancy; format: cell-based, coxsackievirus B3; conditions: Enterovirus B, read-out: IC50, cytopathic effect of CVB3 Nancy
[2] = system: CVB3 97927 (I1092); assay: CPE inhibition in HeLa cells, CVB3 97927; format: cell-based, coxsackievirus B3; conditions: Enterovirus B, read-out: IC50, cytopathic effect of CVB3 97927
[3] = system: 46 RV serotypes and 14 EV strains; assay: CPE inhibition assays in HeLa cells, panel of 60 RV and EV strains; format: cell-based, rhinovirus, enterovirus
[4] = system: CVB3 Nancy wildtype; assay: Plaque reduction assay in HeLa cells, CVB3 Nancy wildtype; format: cell-based, coxsackievirus B3; conditions: Enterovirus B, read-out: IC50 plaque inhibition, CVB3 Nancy wildtype
Outline: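 Plaque reduction assay in HeLa cells on wild-type CVB3 Nancy and on compound-resistant variants. The variants were isolated from wild-type pools under 1 μg mL−1 (2.7 μm) test compound, and their amino acid substitutions were identified by genetic characterization. IC50 is taken from plaque inhibition. Means and/or SD come from at least three assays.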

[5] = system: CVB3 Nancy; assay: Mechanism of action, modified plaque reduction assay; format: cell-based, coxsackievirus B3; conditions: 0.5 and 1 μM
[6] = Plasma stability; format: in vitro ADME
[7] = Metabolic stability; format: in vitro ADME
[8] = molecular target: K+ channel (hERG) (Homo sapiens, UniProt Q12809); assay: QT prolongation K+ channel
[9] = system: CYP1A2, CYP2B6, and CYP3A4; assay: Induction of cytochrome P450 isoforms; format: in vitro ADME
[10] = system: CYP1A, CYP2B6, CYP2C8, CYP2C9, CYP2C19, CYP2D6, and CYP3A; assay: Inhibition of cytochrome P450 isoforms; format: in vitro ADME
[11] = Pharmacokinetics in mice after intragastric administration; format: in vivo
[12] = Acute toxicity in mice; format: in vivo; conditions: no indications of adverse effects
[13] = Subacute; format: in vivo; conditions: 12.5, 50 and 200 mg kg^−1, 30 days, male BALB/c mice; acute >3 g kg^−1
[14] = system: CVB3 31-1-93; assay: CVB3-induced chronic myocarditis in NMRI mice; format: in vivo; conditions: 100 mg kg^−1 orally twice daily for 7 days

Chain of K+ channel (hERG) (Q12809 whole entry, canonical isoform): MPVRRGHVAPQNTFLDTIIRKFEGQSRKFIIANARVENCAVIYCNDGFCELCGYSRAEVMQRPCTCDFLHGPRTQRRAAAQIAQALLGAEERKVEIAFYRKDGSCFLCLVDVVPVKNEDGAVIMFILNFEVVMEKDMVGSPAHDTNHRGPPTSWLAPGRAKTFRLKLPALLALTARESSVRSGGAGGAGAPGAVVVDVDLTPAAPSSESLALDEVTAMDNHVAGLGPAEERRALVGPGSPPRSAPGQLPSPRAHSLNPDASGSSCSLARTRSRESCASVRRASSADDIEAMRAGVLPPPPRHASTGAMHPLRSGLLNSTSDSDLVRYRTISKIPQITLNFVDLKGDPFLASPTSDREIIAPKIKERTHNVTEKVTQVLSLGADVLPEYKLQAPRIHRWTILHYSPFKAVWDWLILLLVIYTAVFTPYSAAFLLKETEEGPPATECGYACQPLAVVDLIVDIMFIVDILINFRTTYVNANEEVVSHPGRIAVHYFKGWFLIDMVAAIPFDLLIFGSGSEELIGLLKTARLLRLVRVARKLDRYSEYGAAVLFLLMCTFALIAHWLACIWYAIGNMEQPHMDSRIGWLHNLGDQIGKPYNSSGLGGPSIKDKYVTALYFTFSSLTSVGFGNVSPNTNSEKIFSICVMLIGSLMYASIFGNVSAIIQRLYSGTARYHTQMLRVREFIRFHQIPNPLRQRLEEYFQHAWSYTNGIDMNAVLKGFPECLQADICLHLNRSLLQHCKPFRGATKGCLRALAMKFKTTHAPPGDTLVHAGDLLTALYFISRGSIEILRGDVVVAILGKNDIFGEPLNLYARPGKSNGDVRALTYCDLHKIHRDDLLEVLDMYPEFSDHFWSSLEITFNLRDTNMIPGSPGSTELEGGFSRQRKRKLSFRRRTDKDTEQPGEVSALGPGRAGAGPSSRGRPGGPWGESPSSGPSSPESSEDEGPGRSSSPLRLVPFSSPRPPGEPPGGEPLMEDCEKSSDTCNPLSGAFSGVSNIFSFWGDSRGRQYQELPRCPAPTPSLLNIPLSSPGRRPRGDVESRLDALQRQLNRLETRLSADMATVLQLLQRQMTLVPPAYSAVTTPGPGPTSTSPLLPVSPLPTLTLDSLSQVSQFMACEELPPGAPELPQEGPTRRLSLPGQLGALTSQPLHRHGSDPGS

`Nc1nc(-c2ccccc2)nc2[nH]nc(Nc3ccc(C(F)(F)F)cc3)c12` [Compound 36, 3-(4-trifluoromethylphenyl)amino-6-phenylpyrazolo[3,4-d]pyrimidine-4-amine] gave an IC50 [1] of 0.16 µM, an IC50 [2] of 1.05 µM and an IC50 ([3]; Enterovirus, HeLa, read-out: IC50 values for high-level pleconaril-resistant viruses) of 0.04 to 0.64 µM. The strains inhibited ([3]; of the 60 strains tested, CPE inhibition, HeLa cells) was 52, the IC50 [4] was 0.16 ± 0.03 µM and the “effect on virus infectivity, incubation with cell-free virus” value ([5]; 1 h at 37 °C, then diluted 1:10^6) was “strong loss of virus infectivity”. The “effect on virus-induced plaque formation, pretreatment of cells” value ([5]; cells pretreated prior to virus inoculation) was “no effect”, the “Plasma stability (human), remaining (%)” value [6] was 100% and the “Metabolic stability (human liver microsomes), remaining %” value [7] was 100%. The “QT prolongation K+ channel (hERG)” value [8] was “low”, the “Induction of CYP1A2, CYP2B6, and CYP3A4” value [9] was “neither an inducer nor an inhibitor” and the “Inhibition of CYP1A, CYP2B6, CYP2C8, CYP2C9, CYP2C19, CYP2D6, and CYP3A” value [10] was “neither an inducer nor an inhibitor”. The Cl ([11]; mice, 100 mg/kg intragastric) was 10.42 mL·h/kg, the AUC ([11]; mouse, plasma, po, 100 mg/kg) was 9.6 µg·h/mL and the AUC(0-t) ([11]; mouse, plasma, po, 100 mg/kg) was 6.42 µg·h/mL. For the same compound, the MRT ([11]; mouse, plasma, po, 100 mg/kg) was 3.54 h, the Tmax ([11]; mouse, plasma, po, 100 mg/kg) was 3 h and the half-life ([11]; mouse, plasma, po, 100 mg/kg) was 3.5 h. For the same compound, the k el ([11]; mouse, plasma, po, 100 mg/kg) was 5e-05 s⁻¹, the Acute toxicity [12] was greater than 3 g/kg and the “acute and chronic toxicological studies, overall finding” value [13] was “no indications of adverse anatomical, behavioral or physiological effects”. The “antiviral effect, treatment started 3 h prior to or 1 and 3 days p. i.” value [14] was “strong antiviral effect” and the “therapeutic effect, treatment started 7 days p. i.” value ([14]; start 7 days p. i., results not shown) was “No therapeutic effect”.
